The target of series [1] is T1, STAT6 (SH2 domain) (Homo sapiens, UniProt P42226).
T1 sequence (P42226 517-632 limits assumed): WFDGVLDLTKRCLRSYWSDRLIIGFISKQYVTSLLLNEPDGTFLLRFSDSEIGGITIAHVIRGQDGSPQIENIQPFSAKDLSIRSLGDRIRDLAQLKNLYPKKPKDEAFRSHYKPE
As to the kind of experiment: Fluorescence polarization assay of affinity for STAT6. Type of series: binding.

The subject of series [2] is pSTAT6 (Tyr641) in Beas-2B cells. As to the kind of experiment: Inhibition of STAT6 Tyr641 phosphorylation in intact Beas-2B cells. Type of series: cell-based, human. Conditions: for pSTAT6 inhibition potency (in words): IL-4, Figure 4B. The essentials:
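Beas-2B cells seeded at 3.0 × 10^5 cells/well the day before. Prodrug added from DMSO stocks (5–10 μM stock) for 2 h, then IL-4 2 ng/mL for 1 h. Cells washed in cold PBS, lysed with PMSF, and protein measured by Lowry. 15–30 µg run on 10% SDS-PAGE and probed for pSTAT6 Tyr641 with ECL detection, then stripped and reprobed for total STAT6. Bands quantified densitometrically.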

Series [3] relates to pSTAT5 in CD4+ T lymphocytes. Type of series: cell-based. The note with it: primary mouse CD4+ T lymphocytes. The essentials: (§1)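 CD4+ T cells magnetically sorted from C57BL/6J mice. Activated on plate-bound anti-CD3 and/or anti-CD28 with IL-2 or IL-4 for 15 min. Lysed in kinase lysis buffer with protease inhibitors, 10 mM NaF and 1 mM Na3VO4. Protein equalised by Bradford, then immunoblotted for phospho-STAT5 Tyr694/STAT5 or phospho-STAT6 Tyr641/STAT6.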

Series [4] deals with Beas-2B cells. In words: Beas-2B cell viability/proliferation, MTS assay, 72 h. Type of series: cell-based, human. The note with it: 72 h exposure. The essentials:
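Beas-2B cells seeded at 2000 cells/well. Test compound made as 10 mM DMSO stock, serially diluted in DMSO, and equal amounts of each dilution added. Incubation at 37 °C for 72 h. Medium then replaced with 1:5 MTS/PBS for a further 1 h. Viable cells estimated from optical density at 490 nm.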
A general note: Formazan colour is commonly taken as a measure of viable cells.

Series [5] concerns pAkt in MDA-MB-468 cells. In words: Inhibition of EGF-stimulated pAkt in MDA-MB-468 cells. Type of series: cell-based, human. The note with it: serum starved MDA-MB-468, EGF.
Series [6] deals with CCL26 (eotaxin-3) mRNA in Beas-2B cells. As to the kind of experiment: Inhibition of IL-13 stimulated CCL26. Type of series: cell-based, human. Conditions: IL-13, 100 nM. The method, boiled down:
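Beas-2B cells plated at 4 × 10^5 cells/well and held overnight in complete medium, then serum-starved 2 h. Pretreated with test compound 2 h, then stimulated with IL-13 overnight in serum-free medium. RNA extracted with Trizol and reverse transcribed. CCL26 quantified relative to β-actin by TaqMan real-time PCR.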

Series [7] relates to pSTAT6 in CD4+ T lymphocytes. Type of series: cell-based. Conditions: primary mouse CD4+ T lymphocytes, Figure S2. The method, boiled down: as §1
The test system of series [8] is pSTAT6 (Tyr641) in Beas-2B cells. Conditions: IL-4 and IL-13 stimulated; cited from earlier work.

Like-named read-outs stand apart in the source and are kept apart here. Peptide text beside a SMILES is read from it.

The IC50 is the point on the concentration scale where inhibition reaches its midpoint. `CC(C)(C)[C@H](NC(=O)/C=C/c1ccc(OP(=O)(O)O)cc1)C(=O)N1CCC[C@H]1C(=O)N(c1ccccc1)c1ccc(I)cc1` [18a]: in series [1], the IC50 was determined as 40 nM.
As for `C/C(=C\C(=O)N[C@H](C(=O)N1CCC[C@H]1C(=O)N(C)C1CCCCC1)C(C)(C)C)c1ccc(C(F)(F)P(=O)(OCOC(=O)C(C)(C)C)OCOC(=O)C(C)(C)C)cc1` [compound 32], the “pSTAT6 inhibition potency (in words)” value in series [2] is reported as “high potency”. Moreover, in series [3], the “inhibition of IL-2 mediated STAT5 phosphorylation” value is given as “robust inhibition”. Moreover, the “cell viability (in words)” value in series [4] is on record as “nearly identical to that of 29”.
In the case of `CC(C)(C)C(=O)OCOP(=O)(OCOC(=O)C(C)(C)C)C(F)(F)c1ccc(/C=C/C(=O)N[C@H](C(=O)N2CCC[C@H]2C(=O)N(c2ccccc2)c2ccccc2)C(C)(C)C)cc1` [compound 28], in series [2] (prodrug 2 h, IL-4 1 h), the “concentration giving complete inhibition of pSTAT6” value was found to be 500 nM and the “concentration giving significant inhibition of pSTAT6” value is 100 nM. The “inhibition of IL-2 mediated STAT5 phosphorylation” value in series [3] is reported as “robust inhibition”. For the same molecule, the “effect on cell viability at concentrations ≤1 µM” value in series [4] was “did not affect viability”.
In series [1], `CC[C@H](C)[C@H](NC(=O)[C@H](CC(C)C)NC(=O)[C@H](CC(=O)O)NC(=O)[C@H](CCC(N)=O)NC(=O)[C@H](Cc1ccccc1)NC(=O)[C@@H]1CCCN1C(=O)[C@H](CCCCN)NC(=O)[C@H](Cc1ccc(OP(=O)(O)O)cc1)NC(C)=O)C(N)=O` [compound 1, Ac-pTyr-Lys-Pro-Phe-Gln-Asp-Leu-Ile-NH2] (HELM PEPTIDE1{[ac].[O=C([C@H](Cc1ccc(OP(=O)(O)O)cc1)N[*:1])[*:2]].K.P.F.Q.D.L.I.[am]}$$$$V2.0) yielded an IC50 of 2000 nM.
Still for that read-out and setting: the value for `C/C(=C\C(=O)N[C@H](C(=O)N1CCCC1/C=C/CCc1ccccc1)C(C)(C)C)c1ccc(OP(=O)(O)O)cc1` (stereo partly drawn) [compound 25] was 500 nM.
Take `CN(C(=O)[C@@H]1CCCN1C(=O)[C@@H](NC(=O)/C=C/c1ccc(C(F)(F)P(=O)(OCOC(=O)C(C)(C)C)OCOC(=O)C(C)(C)C)cc1)C(C)(C)C)c1ccccc1` [compound 29]: in series [2] (prodrug 2 h, IL-4 1 h), the “concentration giving nearly complete inhibition of pSTAT6” value turned out to be 100 nM and the “concentration giving significant inhibition of pSTAT6” value is 50 nM. Moreover, in series [3], the “inhibition of IL-2 mediated STAT5 phosphorylation” value is given as “robust inhibition”. Moreover, the “inhibition of pAkt at 5 µM” value in series [5] is reported as “mild inhibition”. In series [4], the “effect on cell viability at concentrations ≤1 µM” value was “did not affect viability”.
Consider `CC(C)(C)C(=O)OCOP(=O)(OCOC(=O)C(C)(C)C)C(F)(F)c1ccc(/C=C/C(=O)N[C@H](C(=O)N2CCC[C@H]2C(=O)Nc2ccccc2)C(C)(C)C)cc1` [compound 30], for which the “loss of pSTAT6 inhibition potency relative to 29” value in series [2] (IL-4) is “approximately 25 fold”. The “inhibition of IL-2 mediated STAT5 phosphorylation” value in series [3] was “not an inhibitor of pSTAT5”. Further, in series [5], the “lowest concentration with potent inhibition of pAkt” value was determined as 100 nM. The “cell viability (in words)” value in series [4] is recorded as “the fraction of viable cells paralleled pSTAT6 inhibition”.
On to `C/C(=C\C(=O)N[C@H](C(=O)N1CCC[C@H]1C(=O)N(C)c1ccccc1)C(C)(C)C)c1ccc(C(F)(F)P(=O)(OCOC(=O)C(C)(C)C)OCOC(=O)C(C)(C)C)cc1` [compound 31], for which the “pSTAT6 inhibition potency (in words)” value in series [2] is on record as “retains potency”. Besides, the “inhibition of IL-2 mediated STAT5 phosphorylation” value in series [3] is listed as “robust inhibition”. The “inhibition of pAkt at 5 µM” value in series [5] is reported as “mild inhibition”. In series [6], the “inhibition of CCL26 mRNA expression at 100 nM” value is listed as > 50%. In addition, the “cell viability (in words)” value in series [4] was “nearly identical to that of 29”.
Regarding `CC(C)(C)C(=O)OCOP(=O)(OCOC(=O)C(C)(C)C)C(F)(F)c1ccc(/C=C/C(=O)N[C@H](C(=O)N2CCC[C@H]2C(=O)N(c2ccccc2)c2ccc(I)cc2)C(C)(C)C)cc1` [compound 17], the “inhibition of IL-4 stimulated pSTAT6” value in series [7] is recorded as “relatively weak”. In addition, the “inhibition of CCL26 mRNA expression at 100 nM” value in series [6] was > 50%. Besides, in series [8], the “concentration giving significant inhibition of pSTAT6” value is ≥ 1 µM.

These data come from PMC5109833 (Journal of medicinal chemistry, 2015).
